Tb hexokinase – blocks Trypanosoma brucei hexokinase 1 activity; 0.11% of 220,000 active; AID 1430; recombinant TbHK1, G6PDH-coupled NADH A340; inhibition, % at 10 µM;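 active means inhibition of 50% or more in the single-dose primary screen; inactive means inhibition below 50%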
Runt-CBFb FRET – blocks binding of human RUNX1 Runt domain to CBFb | Cerulean-Runt/Venus-CBFb FRET ratio 530/480, 1 h | inhibition, % at 20 µM | 0.46% of 220,000 active;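 active means inhibition over about 50% at 20 µM in the single-dose screen, limit read from the data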;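 further: 0% = DMSO wells and 100% = excess unlabeled CBFb competitor control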
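test system = Cerulean-Runt domain fusion protein, energy donor | probe or stimulus = Venus-CBFb binding partner, 100 nM | incubation = two 1 h room-temperature incubations shielded from light | detection = fluorescence energy transfer, 422 nm excitation, 530/480 nm emission | measure = loss of energy transfer signal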
Runt-SMMHC FRET – Runt domain-CBFb-SMMHC interaction inhibition. AID 1434. Q01196+Q13951. inhibition, % at 20 µM. Cerulean-Runt/Venus-CBFb-SMMHC FRET ratio 530/480, 1 h. 0.74% of 220,000 active;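 active means mean inhibition across duplicate retests at 20 µM reaching about 50%, limit read from the data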;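 further: 0% = DMSO wells and 100% = wells with excess untagged CBFb-SMMHC; inhibitors lower the FRET ratio by blocking Runt binding to CBFb-SMMHC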
Hck-Nef inh – blocks Nef-activated human Hck kinase; Recombinant Hck-YEEI plus Nef, Z-Lyte FRET kinase assay; 0.68% of 220,000 active; inhibition, % at 20 µM; P08631;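 active means Hck-Nef kinase inhibition above about 50%, limit read from the data; inactive means inhibition below that limit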;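 further: 0% = DMSO with Hck plus Nef and 100% = Hck alone without Nef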
p97 ATPase inh – human p97 ATPase inhibition; P55072; recombinant p97 ATPase, Kinase-Glo ATP luminescence, 3 h; inhibition, % at 8 µM; 0.42% of 220,000 active; in the data active means inhibition above about 15%;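 further: 0% = DMSO vehicle and 100% = wells lacking enzyme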
RanGTP-Impb inh – disruptors of Ran-importin-beta complex formation – biochemical, FRET, CFP-Ran, YFP-importin-beta, homogeneous, primary screen | AID 2216 | 1.1% of 300,000 active | cell-free CFP-Ran/YFP-importin-beta FRET ratio | inhibition, % (concentration not given with the values);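 active means more than half of the replicate wells show a fall in the fluorescence ratio signal beyond about 16%, limit read from the data, passing the limit was not always enough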;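 further: 0% = DMSO wells and 100% = Ran loaded with GDP instead of GTP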
An asterisk follows results filed as active; / = not tested or not shown. Only some compounds are listed: those with a hit (about 2.1% of all), similar ones and a draw of the others.

SMILES	Tb hexokinase	Runt-CBFb FRET	Runt-SMMHC FRET	Hck-Nef inh	p97 ATPase inh	RanGTP-Impb inh
Cc1cccc(C)c1NC(=O)/C(C#N)=C/c1ccc(-c2ccc(C(=O)O)cc2)o1	/	/	/	/	/	37*
c1ccc(CNc2nc(-c3cccnc3)nc3ccccc23)cc1	/	/	/	/	/	-4
COc1cc(-c2nc3cnccn3c2Nc2c(C)cccc2C)ccc1O	-18	12	18	5	-3	52*
COc1cccc2c(=O)c3cccc(N)c3[nH]c12	-9	-59	/	35	10	127*
Cc1ccc(S(=O)(=O)c2cc3c(=O)n4ccccc4nc3n(C)c2=N)cc1	-12	97*	62*	-2	3	174*
COc1cc(C2C(C#N)=C(N)Oc3cc(O)ccc32)cc2c1OCO2 (stereo unspecified)	-1	11	41	-5	5	42*
NC(=O)c1cc2cc(Br)ccc2o/c1=N/NC(=O)c1cccc(F)c1	/	/	/	/	/	4
CCOC(=O)N1CCC2(CC1)C(C#N)=C(N)Oc1c2sc2nc(C)cc(C)c12	2	-3	-2	-1	3	-3
CC(CC(F)(F)F)N1CCC(n2nccc2NC(=O)CCCc2ccccc2)CC1 (stereo unspecified)	/	/	/	/	/	57*
CC(C)(C)c1ccccc1NC(=S)NC1CCCCC1	-3	-2	-3	22	-3	83*
CN(C)CCN1C(=O)c2oc3ccc(Cl)cc3c(=O)c2C1c1cccc(Br)c1 (stereo unspecified)	1	-3	-1	14	4	0
CSCCC(NC(C)=O)C(=O)Oc1ccc2c3c(c(=O)oc2c1)CCCC3 (stereo unspecified)	-17	38	82*	31	2	/
CCCn1nc(NC(C)=O)c2cc3cccc(C)c3nc21	/	/	/	/	/	69*
COc1cccc(CNC(=O)c2cccc(Br)c2)c1	38	-1	-4	1	5	30*
O=C1NCN(c2ccccc2)C12CCN(c1nnnn1-c1ccccc1)CC2	-12	-1	2	0	-5	-1
Cc1[nH]c2ccccc2c1/C=C/c1nc2ccccc2c(=O)n1-c1ccc([N+](=O)[O-])cc1	-8	-41	-128	7	9	38*
COc1ccc(OC)c(/C=C/C(=O)N2C(=O)c3cccc(N)c3C2=O)c1	-10	-36	79	-1	-1	7
CCCCC(=O)Nc1ccc(C(=O)NNC(=O)CCCOc2ccc(Cl)cc2Cl)cc1	-9	4	4	0	-4	2
Cc1c(CN2CCc3c([nH]c4ccccc34)C2CC(C)C)cnn1C (stereo unspecified)	5	0	-2	29	-5	35*
COc1cc(NC(=S)NC(=O)CCc2ccccc2)cc(OC)c1	/	/	/	/	/	-2
Cc1ccc(C(=O)/C=C/NCc2ccc(F)cc2)cc1	-12	2	-1	5	3	31*
O=C(O)c1ccc(Cl)c(S(=O)(=O)NC(Cc2ccccc2)C(=O)O)c1 (stereo unspecified)	4	1	-4	17	0	-1
CCOc1ccc2[nH]c3ncccc3c(=O)c2c1	/	/	/	/	/	34*
COCCn1c(C)cc(C(=O)COc2ccc(C)nc2[N+](=O)[O-])c1C	-9	11	13	22	15*	-4
Cc1nnc(SCC(=O)c2ccccc2)n1Cc1ccccc1	2	2	4	0	0	-1
SMILES	Tb hexokinase	Runt-CBFb FRET	Runt-SMMHC FRET	Hck-Nef inh	p97 ATPase inh	RanGTP-Impb inh
COc1ccc(C(=O)NCCNc2nc3ccc(C)cc3cc2C#N)cc1	/	/	/	/	/	65*
Cc1ccc(-n2cc(CNCCN3CCOC3=O)c(-c3cccc(C)c3)n2)cc1	-8	/	/	15	1	2
C=CCN1C=C/C(=C\C=C(C#N)C#N)c2ccccc21	37	0	15	0	-18	-6
O=C(NCCCN1CCOCC1)C(=O)NCC1CCCO1 (stereo unspecified)	31	1	2	1	6	-1
C=C(C)COc1ccc2c(C)c(CC(=O)OC)c(=O)oc2c1C	-22	-1	-8	3	-1	/
N#CC1=C(N)Oc2cc(N)ccc2C1c1ccsc1 (stereo unspecified)	-6	23	23	1	3	33*
COc1ccc(CNC(=O)C(C)Sc2nc3ccccc3c(=O)n2CCCN2CCOCC2)cc1 (stereo unspecified)	-3	0	-2	-34	1	0
CCc1ccc(NC(=O)c2[nH]c(C)c(C(C)=O)c2C)cc1	/	/	/	/	/	1
Cn1cccc1/C=C(/C#N)C(N)=S	-13	10	24	1	5	-1
COc1ccc(OCCCC(=O)N(C)CC(=O)Nc2ccccc2Cl)cc1	/	/	/	/	/	1
COCCNC(=O)c1c(N)n(/N=C/c2cccs2)c2nc3ccccc3nc12	-40	62*	24	4	1	95*
NC(=O)[C@@H]1CCCN1Cc1c(C(=O)N2CCN(C3CCCCC3)CC2)nc2ccccn12	/	/	/	/	/	112*
Cc1ccc(-n2c(O)c(/C=C3/C(c4ccccc4)=Nc4ccccc43)c(=O)[nH]c2=O)cc1	1	-6	-25	2	8	1
N=c1oc2cc(O)ccc2cc1C(=O)Nc1ccc(Cl)cc1	/	/	/	/	/	170*
CCOC(=O)C1=C(COC(=O)/C=C/c2ccco2)NC(=O)NC1C (stereo unspecified)	/	/	/	/	/	5
COc1ccc(NC(=O)CCS(=O)(=O)c2ccc3c(c2)oc(=O)n3C)cc1	/	/	/	/	/	-1
CC1(C)CC(=O)C/C(=N/NC(=O)c2ccc(-c3ccccc3)cc2)C1	-5	-1	-5	4	5	24*
CCCCN(CCCC)c1nc2ccccc2nc1C(C#N)C(=O)NCCCOC (stereo unspecified)	-10	3	26	-2	1	32*
CCCN1CCc2c(sc(NC(=O)CCS(=O)(=O)c3ccccc3)c2C(N)=O)C1	/	/	/	/	/	153*
CCN(CC)CCCNC(=O)CCC(=O)Nc1ccc2nc(N3CCCCC3)cc(C)c2c1	2	-10	-22	35	-6	0
COC(=O)c1sc(-c2ccc(Cl)cc2)cc1NC(=O)COCC(=O)O	-33	2	-2	18	-1	1
COc1ccc(Cl)cc1S(=O)(=O)N(C)CC(=O)N1CCCC1	/	/	/	/	/	-1
CCCN(CC(=O)Nc1ccccc1C)C(=O)C1CCN(C(=O)Nc2ccccc2)CC1	/	/	/	/	/	-3
COC(=O)c1c(N)n(CCCN2CCOCC2)c2nc3ccccc3nc12	-19	66*	130*	28	4	21*
COc1ccc(CC(=O)Nc2sc3c(c2C(N)=O)CCCC3)cc1	/	/	/	/	/	3
